PglD DTNB – inhibitors of Campylobacter jejuni PglD acetyltransferase; purified PglD enzyme, DTNB colorimetric CoA detection; inhibition, % at 12.5 µM; hit rate 0.098% among 360,000; in the data active = inhibition above about 16%, passing the limit was not always enough; inconclusive = no clear call, values can overlap the other calls
E-sel inducer – E-selectin induction on HUVECs; HUVEC E-selectin immunofluorescence imaging; normalized: neutral wells 0, TNF-alpha wells 100; P16581; activation, % at 7.58 µM; hit rate 0.37% among 260,000;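 active = mean E-selectin-positive cell signal at least 10% of the positive control, reached in at least 60% of replicates, without over 20% cell loss; inconclusive = no rule given, readout overlaps actives, possibly toxicity-flagged; inactive = the rest, including those meeting only one limit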
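Test system: HUVEC; input: 3,000 HUVEC/well; measured by: immunofluorescence imaging; read-out: % PE-positive cells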
SIRT5 inh – sirtuin-5 (human) deacylase inhibition. Q9NXA8. Purified SirT5, succinyl-peptide AMC, trypsin-coupled fluorescence. inhibition, % at 15 µM. hit rate 1.1% among 330,000. AID 652115; in the data active = inhibition above about 15%; inconclusive = no clear call, values can overlap the other calls
DENV2 CPE rescue – protects cells from dengue virus 2 cytopathic effect | CPE inhibition, % at 9.99 µM | DENV2-infected cells, cytopathic effect rescue, plate reader | hit rate 1.7% among 350,000 | AID 651640; in the data active = CPE inhibition above about 20%, passing the limit was not always enough; inconclusive = no clear call, values can overlap the other calls; tested in BHK-21 cells
ERAP1 HTS inh – blocks human ERAP1 aminopeptidase activity; hit rate 0.15% among 340,000; inhibition, % at 10.7 µM; Q9NZ08; recombinant ERAP1, Leu-AMC fluorescence, 60 min; AID 652197;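 active = mean replicate inhibition of at least 30%, or all replicates individually reaching that 30% level; inactive = mean below 30% and not every replicate reaching it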
Large screens that a line does not name were inactive; ! = not active in a repeat. A selection: hits, their analogues and other compounds. The true share with any hit is near 2.5%.

O=C(C1CC1)N1CC[C@@H]2[C@H]1c1cc(C#Cc3ccccc3F)ccc1N[C@@H]2CO	DENV2 CPE rescue 28.6 (no result: SIRT5 inh, ERAP1 HTS inh)
C[C@H](CO)N1C[C@H](C)[C@@H](CN(C)S(=O)(=O)c2ccccc2F)OCc2cnnn2CCCC1=O	none
O=C(CCN1CCCCC1)N[C@@H]1C=C[C@H](CC(=O)N2CCC(Cc3ccccc3)CC2)O[C@H]1CO	SIRT5 inh 15.3
O=c1[nH]c2cc(Cl)c(Cl)cc2o1	none (no result: SIRT5 inh)
COc1ccc(CN(C)C[C@@H]2OCCCC[C@H](C)Oc3ccc(NC(=O)CCC(F)(F)F)cc3C(=O)N([C@@H](C)CO)C[C@@H]2C)cc1	none
CC(C)c1ccc(N(CC(=O)NCc2ccco2)C(=O)CCC(=O)Nc2nccs2)cc1	none (no result: SIRT5 inh)
Cc1noc(C)c1NC(=O)N(C)C[C@@H]1OCCCC[C@@H](C)Oc2ccc(NC(=O)C3CCCCC3)cc2C(=O)N([C@@H](C)CO)C[C@@H]1C	DENV2 CPE rescue 25
COc1ccc(CN(CCC(c2ccccc2)C2CCOC(C)(C)C2)C(C)=O)cc1 (stereo not drawn)	DENV2 CPE rescue 102.1
COc1ccc(S(=O)(=O)N(C)C[C@@H]2OCc3cnnn3CCCC(=O)N([C@@H](C)CO)C[C@H]2C)cc1	DENV2 CPE rescue 27.9!
O=C(CSC(=S)N1CCOCC1)Nc1ncc2c(n1)CCCC2=O	none (no result: PglD DTNB)
O=C(O)c1ccccc1	DENV2 CPE rescue 110 (no result: E-sel inducer)
C[C@H](c1ccccc1)N1C[C@@H](COCc2ccccc2)Oc2cccc(Oc3ccccc3)c2S1(=O)=O	none (no result: PglD DTNB, SIRT5 inh, ERAP1 HTS inh)
CCC(=O)N(C)C[C@@H]1Oc2ncc(-c3ccc(C)cc3)cc2C(=O)N([C@@H](C)CO)C[C@H]1C	DENV2 CPE rescue 22
O=C(C1CCOCC1)N1CC2(C1)[C@@H](c1ccccc1)[C@@H](CO)N2CCC(F)(F)F	SIRT5 inh 26 (no result: PglD DTNB)
CC(C)NC(=O)Nc1ccc2c(c1)C(=O)N([C@@H](C)CO)C[C@@H](C)[C@@H](CN(C)Cc1ccc(C(F)(F)F)cc1)O2	E-sel inducer 59.3
O=C(O)/C=C/C(=O)c1ccc2c(c1)CCc1ccccc1-2	DENV2 CPE rescue 29
COc1ccc(NC(=O)N(C)C[C@H]2Oc3ccc(NS(=O)(=O)c4c(C)noc4C)cc3C(=O)N([C@@H](C)CO)C[C@H]2C)cc1	none
Cc1noc(C)c1NC(=O)N(C)C[C@@H]1Oc2ccc(NS(=O)(=O)c3cccs3)cc2C(=O)N([C@@H](C)CO)C[C@@H]1C	none
COCC(=O)N(C)C[C@H]1[C@H](c2ccccc2)[C@@H](CO)N1C(=O)Cc1ccncc1	SIRT5 inh 20.0
CN(C)C(=O)c1ccc(-c2ccccc2[C@@H]2[C@@H](CO)N(C(=O)C3CCCCC3)[C@H]2C#N)cc1	DENV2 CPE rescue 29 (no result: PglD DTNB)
COc1ccc(N2C(=O)[C@@H]3[C@H](C2=O)[C@H](C(C)=O)N2c4ccccc4C=C[C@@H]32)cc1	none (no result: E-sel inducer)
Cc1ccc(S(=O)(=O)Nc2ccc3c(c2)C(=O)N([C@H](C)CO)C[C@@H](C)[C@@H](CN(C)Cc2ccc(C(F)(F)F)cc2)OCCCC[C@@H](C)O3)cc1	SIRT5 inh 17.7 (no result: E-sel inducer)
CCC(Sc1nc2ccccc2o1)C(=O)O (stereo not drawn)	none (no result: PglD DTNB, E-sel inducer)
COc1ccc(S(=O)(=O)N2CCCCCC2)cc1N	none (no result: PglD DTNB)
CCC(=O)N(C)C[C@@H]1Oc2ncc(-c3ccc(C#N)cc3)cc2C(=O)N([C@H](C)CO)C[C@H]1C	none
C[C@H]1CN([C@@H](C)CO)S(=O)(=O)c2ccc(/C=C/c3ccccc3)cc2O[C@H]1CN(C)C(=O)c1ccc2c(c1)OCO2	SIRT5 inh 22.4
O=C(O)C1C2CCC(C2)C1C(=O)NCCc1ccc(F)cc1 (stereo not drawn)	SIRT5 inh 17
C[C@@H]1CCCCO[C@H](CN(C)S(=O)(=O)c2ccc(F)cc2)[C@@H](C)CN([C@H](C)CO)C(=O)c2cc(N(C)C)ccc2O1	none
COc1ccc(S(=O)(=O)N(C)C[C@@H]2Oc3ncccc3C(=O)N([C@H](C)CO)C[C@@H]2C)cc1	ERAP1 HTS inh 42
COc1cccc2sc(NC(=O)c3ccc(S(=O)(=O)N4CCOCC4)cc3)nc12	SIRT5 inh 15.2 (no result: E-sel inducer)
O=C(C1CCCC1)N1CC[C@@H]2[C@@H](CO)Nc3ccc(C#Cc4ccc(F)cc4)cc3[C@@H]21	none (no result: PglD DTNB)
C[C@H]1CN([C@@H](C)CO)C(=O)c2cccc(NS(=O)(=O)c3ccc(Cl)cc3)c2O[C@H]1CN(C)C(=O)Nc1ccccc1	DENV2 CPE rescue 40
CN(C)C(=O)c1ccc(-c2ccc([C@@H]3[C@@H](C#N)N(C(=O)C4CCCC4)[C@H]3CO)cc2)cc1	none
CC(C)CC#Cc1ccc([C@H]2[C@@H](CO)N3CCCCN(C(=O)c4ccc5c(c4)OCO5)C[C@@H]23)cc1	DENV2 CPE rescue 24
CC(=O)NC(Cc1ccccc1)C(=O)O (stereo not drawn)	DENV2 CPE rescue 56 (no result: E-sel inducer)
CC(C)NC(=O)Nc1ccc2c(c1)CC(=O)N([C@H](C)CO)C[C@@H](C)[C@H](CN(C)C(=O)Nc1ccc(F)cc1)O2	none
O=C(CSCc1ccccc1)Nc1ccccc1C(=O)Nc1ccc(C(=O)O)cc1	DENV2 CPE rescue 32
C[C@H]1CN([C@@H](C)CO)S(=O)(=O)c2ccc(C#Cc3ccccc3)cc2O[C@@H]1CN(C)S(=O)(=O)c1cn(C)cn1	DENV2 CPE rescue 34
COc1ccccc1-c1nnc(NC(=O)c2ccc(S(=O)(=O)N3CCCC3)cc2)o1	none
O=C(c1ccc(S(=O)(=O)Nc2ccccc2Cl)cc1)N1CCCC1	none (no result: E-sel inducer)
COc1ccccc1-c1cnc2c(c1)C(=O)N([C@H](C)CO)C[C@@H](C)[C@H](CN(C)Cc1cccnc1)O2	DENV2 CPE rescue 26
COc1ccc(NC(=O)N[C@H]2CC[C@H](CCn3cc(-c4ccccc4)nn3)O[C@@H]2CO)cc1	DENV2 CPE rescue 37
CC(=O)C[C@H](O)CC(=O)[C@H]1OC(=O)CCCCC/C=C/Cc2ccccc21	none (no result: SIRT5 inh)
CCS(=O)(=O)N1CCC2(CC1)CN(C)[C@H](CO)c1c2c2ccc(OC)cc2n1C	none (no result: PglD DTNB, SIRT5 inh, ERAP1 HTS inh)
C[C@H]1CN([C@@H](C)CO)C(=O)c2cc(NC(=O)CCCCCC(=O)Nc3ccccc3N)ccc2O[C@H]1CN(C)Cc1ccc(Oc2ccccc2)cc1	SIRT5 inh 17 (no result: PglD DTNB)
NC(=O)CC(NC(=O)Cc1cccc2ccccc12)c1ccc(NCCc2ccccc2F)c([N+](=O)[O-])c1 (stereo not drawn)	DENV2 CPE rescue 21.3 (no result: E-sel inducer, SIRT5 inh)
CCCNC(=O)N1CC2(CN(S(=O)(=O)c3ccccc3)C2)c2c(n(C)c3cc(OC)ccc23)[C@H]1CO	none (no result: PglD DTNB)
CC1(C)CC2CC(C)(CN2C(=O)c2cc(-c3ccccc3O)on2)C1 (stereo not drawn)	SIRT5 inh 15.7
COCC#Cc1ccc([C@H]2[C@@H](CO)N3CCCCN(Cc4cncnc4)C[C@@H]23)cc1	none
COc1ccc(O)c(/C=N/NC(=O)CN2CCS(=O)(=O)CC2)c1	DENV2 CPE rescue 54
C[C@H]1CN([C@@H](C)CO)C(=O)c2cc(NC(=O)CCCCCC(=O)Nc3ccccc3N)ccc2O[C@H]1CN(C)C(=O)Nc1ccccc1	none (no result: PglD DTNB, SIRT5 inh)
CC(=O)Nc1ccc2c(c1)CCc1ccccc1-2	none
O=C(O)CCNc1nc(C(F)(F)F)nc2ccccc12	SIRT5 inh 48 (no result: PglD DTNB, E-sel inducer)
CC1CCOC(c2coc3ccccc3c2=O)O1 (stereo not drawn)	DENV2 CPE rescue 33 (no result: E-sel inducer)
COc1ccc(OC2C(=O)N(Cc3ccc(F)cc3)C2c2ccc(OC)c(OC)c2)cc1 (stereo not drawn)	none (no result: E-sel inducer, DENV2 CPE rescue)
Cc1ccc(S(=O)(=O)n2nc(OC(=O)c3c(F)cccc3Cl)cc2N)cc1	none (no result: E-sel inducer)
Cc1nc2ccccc2c(=O)n1-c1ccc(NS(=O)(=O)c2ccc(F)cc2)cc1	none (no result: PglD DTNB)
C[C@H](CO)N1C[C@H](C)[C@@H](CN(C)Cc2ccc(-c3ccccc3)cc2)Oc2c(NC(=O)Nc3cccc4ccccc34)cccc2C1=O	E-sel inducer 90 (no result: PglD DTNB, SIRT5 inh, DENV2 CPE rescue, ERAP1 HTS inh)
C/C(=N\Nc1nc2ccccc2c(=O)n1O)c1ccco1	none (no result: PglD DTNB, E-sel inducer)

Screens (PubChem BioAssay)
